Columns and labels:
HepG2 = assay: Anticancer activity against human HepG2 cells assessed as cell growth inhibition measured after 48 hrs by MTT assay; format: functional, cell-based; settings: HepG2, 48 h
How it was run: (§1)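 MTT test on ATCC lines grown in RPMI with 10% FBS and antibiotic/antimycotic at 37 °C in 5% CO₂. Cells were seeded at 4 x 10^3/well and treated for 48 h at 2.5, 5, 10 and 20 µM, from DMSO stocks diluted in medium. MTT (10 mg/mL stock) was then added for 3 h and absorbance read at 540 nm. IC50 derived; three independent experiments.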

HEK293 = assay: Cytotoxicity against human HEK293 cells assessed as cell growth inhibition measured after 48 hrs by MTT assay; format: cell-based; settings: HEK293, 48 h; how it was run: as §1
B16-F10 = assay: Anticancer activity against mouse B16-F10 cells assessed as cell growth inhibition measured after 48 hrs by MTT assay; format: functional, cell-based; settings: B16-F10, 48 h; how it was run: as §1
MCF7 = assay: Anticancer activity against human MCF-7 cells assessed as cell growth inhibition measured after 48 hrs by MTT assay; format: functional, cell-based; settings: MCF7, 48 h; how it was run: as §1
MDA-MB-231 = assay: Anticancer activity against human MDA-MB-231 cells assessed as cell growth inhibition measured after 48 hrs by MTT assay; format: functional, cell-based; settings: MDA-MB-231, 48 h; how it was run: as §1

Row | Structure (SMILES) | IC50 (HepG2) | IC50 (HEK293) | IC50 (B16-F10) | IC50 (MCF7) | IC50 (MDA-MB-231)
1 | CCOC(=O)c1c(-c2cc(O)c3c(c2)C(=O)c2cccc(O)c2C3=O)nn(-c2cccc(F)c2)c1C(=O)OCC | 2.6 µM | 1.93 µM | 5.4 µM | 7.26 µM | 1.85 µM
2 | CCOC(=O)c1c(-c2cc(O)c3c(c2)C(=O)c2cccc(O)c2C3=O)nn(-c2ccc(C)c(C)c2)c1C(=O)OCC | 1 µM | 1.03 µM | 1.85 µM | 1.04 µM | 0.9 µM
3 | COC(=O)c1c(-c2cc(O)c3c(c2)C(=O)c2cccc(O)c2C3=O)nn(-c2ccccc2)c1C(=O)OC | 3.41 µM | 8.86 µM | 5.61 µM | 9.96 µM | 6.78 µM
4 | CCOC(=O)c1c(-c2cc(O)c3c(c2)C(=O)c2cccc(O)c2C3=O)nn(-c2ccc(C#N)cc2)c1C(=O)OCC | 1.34 µM | 1.97 µM | 3.46 µM | 4.62 µM | 1.15 µM
5 | COC(=O)c1c(-c2cc(O)c3c(c2)C(=O)c2cccc(O)c2C3=O)nn(-c2ccccc2C)c1C(=O)OC | 3.46 µM | 5.01 µM | 3.34 µM | 4.66 µM | 1.49 µM
6 | O=C1c2cccc(O)c2C(=O)c2c(O)cc(CO)cc21 [ALOE-EMODIN] | 6.13 µM | 1 µM | 3.12 µM | 4.14 µM | 12.2 µM
7 | COc1cccc2c1C(=O)c1c(O)c3c(c(O)c1C2=O)C[C@@](O)(C(=O)CO)C[C@@H]3O[C@H]1C[C@H](N)[C@H](O)[C@H](C)O1 [DOXORUBICIN] | 2.35 µM | 1.65 µM | 3.28 µM | – | 2.56 µM
8 | CCOC(=O)c1c(-c2cc(O)c3c(c2)C(=O)c2cccc(O)c2C3=O)nn(-c2ccccc2)c1C(=O)OCC | 12.3 µM | 4.56 µM | 2.22 µM | 3.18 µM | 21.7 µM
9 | O=Cc1cc(O)c2c(c1)C(=O)c1cccc(O)c1C2=O | 3.15 µM | 4.49 µM | 2.9 µM | 2.68 µM | 4.99 µM
10 | CCOC(=O)c1c(-c2cc(O)c3c(c2)C(=O)c2cccc(O)c2C3=O)nn(-c2ccc(OC(F)(F)F)cc2)c1C(=O)OCC | 6.23 µM | 9.76 µM | 3.35 µM | 3.58 µM | 3.96 µM
